PAX8 reporter: PAX8 transcriptional activity inhibition; RMG-I TPO-luciferase reporter, SteadyGlo, 24 h; inhibition, % at 12.6 µM; 1.2% of 360,000 active; AID 652154;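 active = mean replicate inhibition at least 60% with every replicate also reaching 60%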;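 also: luciferase light reporting Pax8 driven TPO promoter activity; plate controls were median of neutral control wells for no effect and mitoxantrone controls for full effect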
PGC1a acetyl inh: PGC1a acetylation modulation, inhibitor mode; U2OS PGC1a acetylation, AlphaScreen anti-acetyl-lysine; with virally co-expressed GCN5 acetyltransferase; inhibition, % at 15.6 µM; 0.17% of 350,000 active; AID 651687;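 active = every replicate shows inhibition of at least 40%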;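 also: 0% = neutral control wells and 100% = positive control wells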
Xi reactivation: X-chromosome reactivation activator; XiGFP mouse fibroblasts, % GFP-positive cells imaging, 3 d; cells co-treated with 5-aza-dC sensitizer; scaled so ellipticine positive control = 100%; activation, % at 7.58 µM; 0.055% of 360,000 active;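 active = mean normalized replicate activation at least 10% and every replicate at or above 10%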;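 also: 0% = median of on-plate neutral control wells and 100% = ellipticine 6 µM median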
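Schedule: 3 d treatment, 15 min room-temperature fixation; system: 68-5-11 XiGFP fibroblast line; buffer or medium: DMEM plus 5-aza-dC sensitizer; control set: ellipticine 6 µM positive control; compound: one concentration, pinned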
INS-1E GSIS act: primary screen for activators of insulin secretion dependent on glucose, INS-1E cells, GLuc reporter luminescence. INS-1E GLuc reporter insulin secretion, 2-3 h. activation, % at 16.6 µM. 0.61% of 370,000 active;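 active = lowest replicate activation of at least 40%, so every replicate reaches that level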;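 also: 0% = median of neutral control wells and 100% = median of IBMX positive control wells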
AF4-AF9 inh: MLL-AF4/AF9 protein interaction inhibition | AID 651704 | 0.47% of 350,000 active | AlphaScreen, biotin-AF4 peptide binding to FLAG-AF9 | inhibition, % at 10 µM;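 active = every replicate reaching a set inhibition limit, whatever the replicate mean, cut at about 25% in these data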;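 also: 0% = plate neutral control median and 100% = total signal loss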
Target sequence (P42568 whole entry, looked up): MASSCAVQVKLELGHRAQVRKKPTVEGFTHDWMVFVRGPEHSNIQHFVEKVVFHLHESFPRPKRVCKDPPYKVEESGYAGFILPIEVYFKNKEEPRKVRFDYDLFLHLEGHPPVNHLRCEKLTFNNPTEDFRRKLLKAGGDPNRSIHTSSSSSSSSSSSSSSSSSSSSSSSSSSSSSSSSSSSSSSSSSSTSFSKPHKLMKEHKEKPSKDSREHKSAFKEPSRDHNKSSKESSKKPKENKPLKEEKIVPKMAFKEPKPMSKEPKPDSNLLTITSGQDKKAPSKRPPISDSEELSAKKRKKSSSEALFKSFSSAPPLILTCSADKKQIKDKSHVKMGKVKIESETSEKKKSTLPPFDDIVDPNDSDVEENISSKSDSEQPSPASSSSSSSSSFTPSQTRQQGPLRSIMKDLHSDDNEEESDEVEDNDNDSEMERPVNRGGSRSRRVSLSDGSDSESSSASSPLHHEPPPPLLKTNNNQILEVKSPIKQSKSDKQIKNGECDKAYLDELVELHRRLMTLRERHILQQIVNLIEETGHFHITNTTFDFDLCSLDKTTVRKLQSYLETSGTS
EWS-Fli inh: EWS/Fli transcriptional activity inhibition. inhibition, % at 12.6 µM. 0.67% of 350,000 active. AID 651661. A673 NR0B1-luciferase reporter, viability-normalised;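 active = mean inhibition of at least 50% after viability correction, with every replicate also passing that limit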;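 also: firefly luciferase signal divided by Alamar Blue viability fluorescence both relative to DMSO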
The depositor's hits bear a star; ? = inconclusive; · = no result given; ! = a repeat was not active. The list is not random: actives were taken first. Their share in the collection is about 2.1%.

SMILES | PAX8 reporter | PGC1a acetyl inh | Xi reactivation | INS-1E GSIS act | AF4-AF9 inh | EWS-Fli inh
COc1ccccc1NC(=O)N1[C@@H]2CNC[C@H]1C2c1ccc(-c2cccc(C#N)c2)cc1 (some centres undefined) | · | 4 | 0 | 15 | -3 | ·
COc1ccc2[nH]c(=O)cc(C(=O)O)c2c1 | 9 | · | 0 | 16 | -4 | 11
Cc1ccc2nc(SCC(=O)Nc3ccccc3N3CCOCC3)c(C#N)cc2c1 | · | -2 | · | · | · | ·
C[C@@H]1CCCCO[C@H](CN(C)S(=O)(=O)c2ccc(F)cc2)[C@@H](C)CN([C@@H](C)CO)C(=O)c2cc(NS(=O)(=O)c3ccc(Cl)cc3)ccc2O1 | ? | 3 | 0 | -1 | 1 | 2
C[C@@H]1CN([C@@H](C)CO)C(=O)CCCn2nncc2CO[C@@H]1CN(C)C(=O)Nc1ccc(-c2cccs2)cc1 | 34 | 3 | 0 | -11 | -1 | -10
Cc1ccc(S(=O)(=O)N(C)C[C@@H]2OCCCC[C@@H](C)Oc3ccc(NS(=O)(=O)c4ccc(Cl)cc4)cc3C(=O)N([C@@H](C)CO)C[C@H]2C)cc1 | 68* | -17 | 0 | -9 | -3 | -17
C[C@@H]1CN([C@H](C)CO)C(=O)CCCn2nncc2CO[C@H]1CN(C)C(=O)Nc1ccnc(N2CCOCC2)c1 | -6 | -3 | 0 | 45*! | -1 | -4
CCCCCC(=O)N1C[C@@H](O)[C@H](n2cc(-c3ccc(F)cc3)nn2)C[C@@H]1c1ccc(Cl)cc1 | 33 | -31 | 0 | -16 | -1 | 14
CCCCCCCCN1C(=O)[C@@H](CC(=O)N2CCN(C(=O)c3ccco3)CC2)C[C@@]2(C(=O)OC)C1=C[C@H](C(C)(C)C)O[C@@H]2C | 84* | · | 0 | · | 6 | 24
CCNc1nc(CC)nc2c1oc1ccccc12 | · | -1 | · | 81* | · | ·
C[C@@H]1CCCCO[C@@H](CN(C)Cc2ccc3c(c2)OCO3)[C@@H](C)CN([C@H](C)CO)C(=O)c2cc(NS(=O)(=O)c3ccc(F)cc3)ccc2O1 | -31 | 9 | 0 | -19 | 5 | 5
O=C(N/N=C/c1ccc(Br)s1)c1ccccc1[N+](=O)[O-] | -5 | -1 | · | -16 | · | ·
Cc1cccc(S(=O)(=O)N2CC[C@@H]3[C@H](CO)N(C)c4ccc(C#Cc5ccc(F)cc5)cc4[C@@H]32)c1 | 91* | -15 | · | · | · | 19
COc1ccc2c3c([nH]c2c1)[C@H](CO)N(C)CC31CN(C(=O)c2ccccn2)C1 | · | 0 | 0 | 2 | 1 | -7
COc1ccc(N2CCN(C(=O)COC(=O)CCOc3ccc(C)cc3)CC2)cc1 | -6 | · | 0 | 19 | 0 | -1
O=C1C=CC(=O)N1CCCCCCCCCCN1C(=O)C=CC1=O | 68* | -6 | 1 | 22 | -2 | 37
COc1ccc(NC(=O)COc2ccc(/C=C/c3cc[n+](C)cc3)cc2OC)cc1 | 20 | · | 0 | 8 | 4 | 5
N#C[C@@H]1[C@H](c2ccc(-c3ccccc3F)cc2)[C@H](CO)N1C(=O)C1CCC1 | 3 | -1 | 0 | -5 | -5 | 2
CO[C@H]1CN(C)C(=O)c2cc(NC(=O)Nc3ccccc3F)ccc2OC[C@H](C)NC[C@H]1C | · | -1 | 0 | 7 | -12 | 10
Cc1cc(=O)[nH]c(SCc2cn3ccccc3n2)n1 | 1 | -11 | 0 | 73* | -4 | -2
Cc1ccc(S(=O)(=O)Nc2ccc3c(c2)C(=O)N([C@H](C)CO)C[C@@H](C)[C@@H](CN(C)Cc2ccc(C(F)(F)F)cc2)OCCCC[C@H](C)O3)cc1 | 96* | -1 | 0 | 14 | 10 | 18
C[C@@H]1CN([C@@H](C)CO)C(=O)c2cc(NS(=O)(=O)c3ccc(Cl)cc3)ccc2O[C@@H](C)CCCCO[C@H]1CN(C)CC1CC1 | -4 | 5 | 0 | -14 | 9 | -2
CC(C)c1nnc(NC(=O)c2nc(S(=O)(=O)Cc3ccccc3)ncc2Cl)s1 | 17 | · | 0 | 10 | -13 | 64*
Cc1cc(C)c2nc(SCC(=O)NCCN3C(=O)CSC3=O)cc(C)c2c1 | 43 | 4 | 0 | 10 | 5 | -2
COc1cccc(CN2CCC3(CC2)CN(C(=O)Nc2ccc(F)cc2)[C@H](CO)c2c3c3ccc(OC)cc3n2C)c1 | · | -18 | 0 | -29 | 36* | -7
SMILES | PAX8 reporter | PGC1a acetyl inh | Xi reactivation | INS-1E GSIS act | AF4-AF9 inh | EWS-Fli inh
COC(=O)C1=C(C)N(Cc2cccc(C(F)(F)F)c2)C(=NCc2ccc3c(c2)OCO3)NC1c1ccccc1 (centres undefined) | -3 | · | 0 | · | 17 | 23
C[C@@H]1CN([C@@H](C)CO)C(=O)Cc2cc(NC(=O)Nc3ccc(C(F)(F)F)cc3)ccc2O[C@@H]1CN(C)C(=O)Nc1cccc2ccccc12 | 43 | -11 | 0 | 3 | -22 | 68*
CCN(CC)C(=O)n1c(Cc2ccccc2)nc2ccccc21 | 11 | 4 | 0 | 48* | 4 | 12
CO[C@H]1CN(C)C(=O)c2cc(NC(C)=O)ccc2OC[C@@H](C)N(Cc2ccccc2F)C[C@H]1C | · | -7 | 0 | 2 | 3 | -3
CCCCCn1c2c(c(=N)c3ccccc31)CCC2 | 67* | 2 | 0 | -36 | -4 | 22
CCN1CCN(C(c2ccccc2)c2sc3nc(C)nn3c2O)CC1 (centres undefined) | 10 | · | 0 | · | 4 | -7
COc1cc2c(cc1OC)C1=C(C#N)CCC(=NC(=O)c3ccco3)N1CC2 | 3 | 8 | 0 | 75* | -2 | 9
NC1=C(Br)C(=O)c2ncccc2C1=O | 131* | 87* | 0 | -10 | -2 | 20
COc1ccc(/C=C2\C(=O)OCc3cc(OC)c(OC)cc32)cc1OC | -16 | -2 | 0 | 103* | · | ·
Cc1ccc(O)c(CP(=O)(c2ccccc2)c2ccccc2)c1 | 14 | -10 | 0 | 44* | 0 | 7

From PubChem
